The values below come from ChEMBL document CHEMBL1629659, “Bronchopulmonary disposition of micafungin in healthy adult volunteers” (Antimicrob Agents Chemother, 2009).

Series [1] is described as follows: Drug concentration in healthy human epithelial lining fluid at 150 mg, iv […] measured after 24 hrs of third postdose by urea dilution method. The class given is ADME, organism-based. The following applies: read-out: Drug uptake. The method, boiled down: (§1)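 The first aspirate was discarded and the rest pooled. Cells were pelleted and lysed. Drug in BAL fluid and pellet was measured by HPLC. Urea in BAL and plasma was measured by colorimetric enzymatic assay. ELF and alveolar-cell levels were derived by urea dilution.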

Series [2] in a line: Drug concentration in Alveolar macrophage cells of healthy human at 150 mg, iv […] measured after 4 hrs of third postdose by urea dilution method. In kind it is ADME, organism-based. The following applies: read-out: Drug uptake. The method, boiled down:
as §1

A short description of series [3]: Drug concentration in Alveolar macrophage cells of healthy human at 150 mg, iv […] measured after 12 hrs of third postdose by urea dilution method. The following applies: read-out: Drug uptake. The class given is ADME, organism-based. The method, boiled down:
as §1

The nature of series [4]: Drug concentration in Alveolar macrophage cells of healthy human at 150 mg, iv […] measured after 24 hrs of third postdose by urea dilution method. The class given is ADME, organism-based. The following applies: read-out: Drug uptake. Summed up: as §1
The test system of series [5] is Plasma. The series can be described thus: Plasma concentration in healthy human at 150 mg, iv […] measured before third dose. The class given is ADME, organism-based. The following applies: in vivo. The method, boiled down:
(§2)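 Healthy volunteers (n=15) were given 150 mg micafungin IV over 1 h every 24 h for three doses. Plasma was sampled before and after the third dose (0, 1, 4, 12, 24 h). Quantitation used modified, validated HPLC with a standard curve linear over 0.05–25.0 μg/ml. Interday CV was ≤11.3% and intraday CV <18%.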

A short description of series [6]: Plasma concentration in healthy human at 150 mg, iv […] measured after 24 hrs of third postdose. The class given is ADME, organism-based. Summed up: as §2
Series [7] in a line: Cmax in healthy human plasma at 150 mg, iv […]. The class given is ADME, organism-based. Also noted: dose 150 mg, route intravenous. The method, boiled down:
(§3)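 Fifteen healthy adults received micafungin 150 mg IV, infused over 1 h every 24 h, for three doses. Blood was drawn before the third dose, at end of infusion (1 h), and 4, 12 and 24 h after the third dose. Plasma levels were measured by validated HPLC (linear 0.05–25.0 μg/ml). Parameters came from noncompartmental analysis over the 24-h dosing interval.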

Series [8] in a line: AUC ( 0 to 24 hrs) in healthy human plasma at 150 mg, […]. In kind it is ADME, organism-based. Also noted: dose 150 mg, time < 24 hr, route intravenous. To be noted: iv. The method, boiled down: as §3
Series [9] can be described thus: Volume of distribution in healthy human plasma at 150 mg, iv […]. The class given is ADME, organism-based. Summed up: as §3
The nature of series [10]: Clearance at steady state in healthy human plasma at 150 mg, iv […]. In kind it is ADME, organism-based. Summed up:
as §3

Series [11] can be described thus: Half life in healthy human plasma at 150 mg, iv […]. The class given is ADME, organism-based. The method, boiled down:
as §3

The nature of series [12]: AUC ( 0 to 24 hrs) in healthy human epithelial lining fluid at 150 mg, iv […]. The class given is ADME, organism-based. On the set-up: dose 150 mg, time < 24 hr, route intravenous. Summed up:
(§4)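 Steady-state ELF and alveolar-cell concentrations were derived by urea dilution from BAL, with one bronchoscopy per subject at 4, 12 or 24 h after the third 150 mg IV dose (five subjects per time). A composite AUC over 0–24 h was calculated across subjects by the trapezoidal rule.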

Series [13] can be described thus: AUC ( 0 to 24 hrs) in Alveolar macrophage cells of healthy human at 150 mg, iv […]. In kind it is ADME, organism-based. On the set-up: time < 24 hr, dose 150 mg, route intravenous. The method, boiled down:
as §4

The nature of series [14]: Penetration ratio, ratio of AUC for human epithelial lining fluid to AUC for human plasma. The class given is ADME. To be noted: read-out: Ratio AUC. The method, boiled down:
(§5)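 Penetration was expressed as composite AUC0-24 in ELF or alveolar cells (urea-dilution-corrected BAL data, trapezoidal rule) divided by plasma AUC0-24 (noncompartmental). Subjects received 150 mg IV daily for three doses.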

A short description of series [15]: Penetration ratio, ratio of AUC for alveolar macrophage cells of healthy human to AUC for human plasma. The class given is ADME, cell-based. To be noted: read-out: Ratio AUC. The method, boiled down:
as §5

Series [16] relates to Aspergillus fumigatus. The series can be described thus: Antimicrobial activity against germinated Aspergillus fumigatus conidia. To be noted: read-out: MEC. The class given is functional.
Series [17] relates to Aspergillus fumigatus. The series can be described thus: Antimicrobial activity against non-germinated Aspergillus fumigatus conidia. In kind it is functional. The following applies: read-out: MEC.
Series [18] can be described thus: Ratio of Cmax to MEC for Aspergillus. The class given is functional.
The subject of series [19] is Plasma. The series can be described thus: Plasma protein binding in healthy human. The class given is ADME, cell-free.
A short description of series [20]: Drug concentration in healthy human epithelial lining fluid at 150 mg, iv QD measured after 4 hrs of third postdose by urea dilution method. The following applies: read-out: Drug uptake.
Series [21] in a line: Drug concentration in healthy human epithelial lining fluid at 150 mg, iv QD measured after 12 hrs of third postdose by urea dilution method. To be noted: read-out: Drug uptake.
Series [22] can be described thus: Drug concentration in healthy human plasma at 150 mg, iv QD measured after 4 hrs of third postdose by high-pressure liquid chromatography method. The following applies: read-out: Drug uptake.
The nature of series [23]: Drug concentration in healthy human plasma at 150 mg, iv QD measured after 12 hrs of third postdose by high-pressure liquid chromatography method. The following applies: read-out: Drug uptake.
The nature of series [24]: Drug concentration in healthy human plasma at 150 mg, iv QD measured after 24 hrs of third postdose by high-pressure liquid chromatography method. The following applies: read-out: Drug uptake.

Numbered stars: 1 amine (or outer) side, 2 acyl side, 3 side chain; on linkers, the order of the positions; unused ones are H or OH. Bridge positions count the residues as written; N and C are the ends. Square brackets hold non-standard residues; d marks the D form. Peptide text beside a SMILES is read from it. * marks the point of attachment. hTyr(3S-OH,4S-OH,3'-OSO3H) = N[C@H](C(=O)O)[C@H](O)[C@@H](O)c1ccc(O)c(OS(=O)(=O)O)c1; Orn(4R-OH,5R-OH) = O=C([C@H](C[C@@H](O)[C@@H](O)N[*:3])N[*:1])[*:2]; Pro(3S-OH,4S-Me) = C[C@H]1CN[C@H](C(=O)O)[C@H]1O; X1 = CCCCCOc1ccc(-c2cc(-c3ccc(C(=O)*)cc3)no2)cc1; Gln(3R-OH) = NC(=O)C[C@@H](O)[C@H](N)C(=O)O; Hyp = O=C(O)[C@@H]1C[C@@H](O)CN1

As to `CCCCCOc1ccc(-c2cc(-c3ccc(C(=O)N[C@H]4C[C@@H](O)[C@@H](O)NC(=O)[C@@H]5[C@@H](O)[C@@H](C)CN5C(=O)[C@H]([C@H](O)CC(N)=O)NC(=O)[C@H]([C@H](O)[C@@H](O)c5ccc(O)c(OS(=O)(=O)O)c5)NC(=O)[C@@H]5C[C@@H](O)CN5C(=O)[C@H]([C@@H](C)O)NC4=O)cc3)no2)cc1` [MICAFUNGIN] (X1-[Orn(4R-OH,5R-OH)]T[Hyp][hTyr(3S-OH,4S-OH,3'-OSO3H)][Gln(3R-OH)][Pro(3S-OH,4S-Me)]; lactam 1-C), the concentration at 24 h in [1] was found to be 430 ng/mL; in series [4] it was 14600 ng/mL; in [6] it was 4670 ng/mL; in series [24], 4800 ng/mL. For the same molecule, the figures for the concentration at 4 h in series [2], in series [20] and in series [22] were 10400 ng/mL, 520 ng/mL and 14800 ng/mL, respectively. Moreover, the values for the concentration at 12 h in series [3], in [21] and in series [23] were 8400 ng/mL, 440 ng/mL and 7400 ng/mL, respectively. The same molecule returned a Cp in the series with Plasma [5] of 4280 ng/mL. Also, the highest level in [7] (Cmax) was 19100 ng/mL. Moreover, the results for the AUC at 24 h in series [8], in [12] and in series [13] were 220 µg·h/mL, 10.2 µg·h/mL and 234 µg·h/mL, respectively. In series [9], the Vd (commonly a proportionality between amount in the body and measured concentration, not a real space) was determined as 15 L. Moreover, in series [10], the clearance (commonly the rate of elimination divided by the concentration) is 11.7 mL/min. In addition, the half-life (in general, the time needed for the level to fall by half in the phase considered) in series [11] was 14.7 h. Besides, the Kp in series [14] is 5; in [15], 106. Moreover, the minimal effective concentration in the series on Aspergillus fumigatus [16] was 0.25 µg/mL; with Aspergillus fumigatus [17], 0.06 µg/mL. Moreover, the Ratio in series [18] came to 10. Moreover, the PPB in the series on Plasma [19] was 99%.
